ChEMBL document CHEMBL1125193, “3-(5-Alkyl-4-hydroxy-3-methoxy-1-naphthalenyl)-2-methyl-2-propenoic acids as orally active inhibitors of IL-1 generation” (J Med Chem, 1991)

Assays:
Rattus norvegicus [1] = species: Rattus norvegicus; test: Percent inhibition was measured on untreated rat paw at different dosage forms; type: functional
How it was run: (§1)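 Rat adjuvant arthritis. Compound given orally once daily from first day of adjuvant treatment at 12.5-100 mg/kg. Adjuvant-untreated paw swelling measured by plethysmometer on day 15; inhibition versus control. Mean ± SEM of 6-10 animals.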

Rattus norvegicus [2] = species: Rattus norvegicus; test: Percent swelling was measured on untreated rat paw at different dosage forms; type: functional; how it was run: as §1
[3] = Half life was measured as time taken to reach the half of the initial dose in the blood after oral administration to male F344 rats; type: ADME, organism-based; details: F344, rat
How it was run: (§2)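 Plasma half-life after a single oral dose of 50 mg/kg to male F344 rats; mean ± SEM, 2-3 rats per compound.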

[4] = Area under curve was measured from the graph obtained from concentration Vs time after oral administration to male F344 rats; type: ADME, organism-based; details: F344, rat, in vivo
How it was run: (§3)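 Plasma AUC over 0-4 h from concentration-time course after a single oral dose of 50 mg/kg to male F344 rats; mean ± SEM, 2-3 rats per compound.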

Homo sapiens = species: Homo sapiens; test: Concentration to inhibit human monocyte in blood (IL 1 Generation); type: functional
How it was run: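 Human monocytes stimulated with LPS ± compound; IL-1 by LAF assay, quantified against a recombinant human IL-1 standard curve. IC50 by least-squares method, mean of two or more experiments.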

Rattus norvegicus [5] = species: Rattus norvegicus; test: Concentration to inhibit rat macrophase […] (IL 1 Generation); type: functional
How it was run: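 Rat (Fisher) peritoneal macrophages elicited by i.p. 2.5% glycogen and harvested after 4 days. Adherent cells (0.5 × 10^6/well, RPMI 1640 + 1% heat-inactivated normal rat serum, 1.5 h at 37 °C) cultured 4 h with LPS 1 ng/mL ± compound. Intracellular IL-1 by LAF assay against recombinant human IL-1α standard; IC50 by least squares, mean of duplicates.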

Rattus norvegicus [6] = test: Percent inhibition was measured by in vivo by air pouch model on five rats by local administration at 100 uM; type: functional
How it was run: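 Rat CMC-LPS air-pouch model, 5 rats per group. Compound dissolved in 5% EtOH-RPMI 1640 with 30% heat-inactivated autologous serum, given locally to 100 μM final exudate concentration at 30 min before and just before LPS. Exudate collected 4 h after LPS; IL-1 by LAF assay against recombinant human IL-1α standard.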

Rattus norvegicus [7] = test: Percent inhibition was measured in vivo by air pouch model on five rats by oral administration at 200 uM; type: functional
How it was run: (§4)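 Rat CMC-LPS air-pouch model, 5 rats per group. Compound given orally in 0.5% methyl cellulose 2 h before LPS at 200, 50 or 25 mg/kg. Exudate collected 4 h after LPS; extra- and intracellular IL-1 by LAF assay against recombinant human IL-1α standard.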

Rattus norvegicus [8] = test: Percent inhibition was measured in vivo by air pouch model on five rats by oral administration at 50 uM; type: functional; details: in the assay text read “50 mg/kg” for “50 uM”; how it was run: as §4
[9] = C6h was measured as concentration obtained after 6 hr of oral administration in air pouch exudate after oral administration to male F344 rats; type: ADME, organism-based; details: F344, rat, read-out: C6h
How it was run: (§5)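 Male F344 rats given 50 mg/kg orally; drug measured in air-pouch exudate, with concentration at 6 h post-dose and exudate half-life derived; mean ± SEM of 5 rats.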

[10] = Half life was measured as time taken to reach the half of the initial dose in air pouch exudate after oral administration to male F344 rats; type: ADME, organism-based; details: F344, rat; how it was run: as §5
Rattus norvegicus [11] = test: Percent inhibition was measured in vivo by air pouch model on five rats by oral administration at 25 uM; type: functional; details: in the assay text read “25 mg/kg” for “25 uM”; how it was run: as §4
Rattus norvegicus [12] = test: Percent inhibition was measured on untreated rat paw at a dose of 100 mg/kg; type: functional; how it was run: as §1
Rattus norvegicus [13] = test: Percent inhibition was measured on untreated rat paw at a dose of 25 mg/kg; type: functional; how it was run: as §1
Rattus norvegicus [14] = test: Percent inhibition was measured on untreated rat paw at a dose of 50 mg/kg; type: functional; how it was run: as §1
Rattus norvegicus [15] = test: Percent inhibition was measured on untreated rat paw at a dose of 12.5 mg/kg; type: functional; how it was run: as §1
Rattus norvegicus [16] = test: Percent swelling was measured on untreated rat paw at a dose of 12.5 mg/kg; type: functional; how it was run: as §1
Rattus norvegicus [17] = test: Percent swelling was measured on untreated rat paw at a dose of 25 mg/kg; type: functional; how it was run: as §1
Rattus norvegicus [18] = test: Percent swelling was measured on untreated rat paw at a dose of 50 mg/kg; type: functional; how it was run: as §1
Rattus norvegicus [19] = test: Percent swelling was measured on untreated rat paw at a dose of 100 mg/kg; type: functional; how it was run: as §1
[20] = Area under curve was measured from the graph obtained from concentration Vs time; type: ADME; how it was run: as §3
[21] = Half life was measured as time taken to reach the half of the initial dose in air pouch exudate; type: ADME; how it was run: as §5
[22] = Half life was measured as time taken to reach the half of the initial dose in the blood; type: ADME, tissue-based; how it was run: as §2
[23] = C6h was measured as concentration obtained after 6 hr of oral administration in air pouch exudate; type: ADME; details: read-out: C6h; how it was run: as §5
[24] = in the assay text read “at 200 mg/kg” for “at 200 uM”
[25] = in the assay text read “200 mg/kg” for “200 uM”

SMILES | half-life [3] | AUC [4] | IC50 (Homo sapiens) | IC50 (Rattus norvegicus [5]) | Inhibition (Rattus norvegicus [6]) | Inhibition (Rattus norvegicus [7]; [24]) | Inhibition (Rattus norvegicus [8]) | Inhibition (Rattus norvegicus [7]; [25]) | inhibition in vivo at 100 mg/kg (Rattus norvegicus [12]) | inhibition in vivo at 25 mg/kg (Rattus norvegicus [13]) | inhibition in vivo at 50 mg/kg (Rattus norvegicus [14]) | inhibition in vivo at 12.5 mg/kg (Rattus norvegicus [15]) | Swelling (Rattus norvegicus [16]) | Swelling (Rattus norvegicus [17]) | Swelling (Rattus norvegicus [18]) | Swelling (Rattus norvegicus [19]) | further results
COc1ccc2c(c1)c(CC(=O)O)c(C)n2C(=O)c1ccc(Cl)cc1 [INDOMETHACIN] | – | – | – | – | – | – | – | – | – | – | – | – | – | – | – | – | Inhibition (Rattus norvegicus [1]): 47.8%; Swelling (Rattus norvegicus [2]): 28.8%
CCc1cccc2c(/C=C(\C)C(=O)O)cc(OC)c(O)c12 | 26.4 min | 108 µg·h/mL | 4800 nM | 2000 nM | 85% | 36% | – | – | – | – | – | – | – | – | – | – | –
CCc1cccc2c(/C=C(/C)C(=O)O)cc(OC)c(O)c12 | 103 min | 418 µg·h/mL | 3000 nM | 1400 nM | 94% | – | 65% | 91% | 51.4% | 34.1% | 38.8% | 20.1% | 44.1% | 36.4% | 33.8% | 26.8% | concentration at 6 h [9]: 8760 ng/mL; half-life [10]: 249 min; Inhibition (Rattus norvegicus [11]): 40%

Further lines, with some results ahead:

half-life [3] | AUC [4] | IC50 (Homo sapiens) | IC50 (Rattus norvegicus [5]) | SMILES | Inhibition (Rattus norvegicus [6]) | Inhibition (Rattus norvegicus [7]; [24]) | Inhibition (Rattus norvegicus [8]) | Inhibition (Rattus norvegicus [7]; [25]) | inhibition in vivo at 100 mg/kg (Rattus norvegicus [12]) | inhibition in vivo at 25 mg/kg (Rattus norvegicus [13]) | inhibition in vivo at 50 mg/kg (Rattus norvegicus [14]) | inhibition in vivo at 12.5 mg/kg (Rattus norvegicus [15]) | Swelling (Rattus norvegicus [16]) | Swelling (Rattus norvegicus [17]) | Swelling (Rattus norvegicus [18]) | Swelling (Rattus norvegicus [19]) | further results
64.2 min | 60.4 µg·h/mL | 1000 nM | 1000 nM | CCCc1cccc2c(/C=C(\C)C(=O)O)cc(OC)c(O)c12 | 91% | 67% | 4% | – | – | – | – | – | – | – | – | – | –
– | – | 1000 nM | 1100 nM | CCCc1cccc2c(/C=C(/C)C(=O)O)cc(OC)c(O)c12 | 87% | – | 33% | 86% | 53.6% | 8% | 46.6% | 17% | 45.8% | 50.8% | 29.5% | 25.6% | AUC [20]: 189 µg·h/mL; half-life [21]: 123 min; half-life [22]: 64.2 min; concentration at 6 h [23]: 1940 ng/mL
